The target in assay [1] is Insulin-like growth factor 1 receptor (Homo sapiens) (UniProt P08069). Kind of assay: Inhibition of recombinant human activated IGF1R (959 to end residues) at 1 uM using KKKSPGEYVNIEFG as substrate measured after 40 mins in presence of [gamma33P]ATP by scintillation counting method relative to control.
The target of assay [2] is Death-associated protein kinase 2 (Homo sapiens) (UniProt Q9UIK4). Briefly: Inhibition of recombinant full-length human DAPK2 at 1 uM using calmodulin as substrate measured after 40 mins in presence of [gamma33P]ATP by scintillation counting method relative to control.
In assay [3] the target is G protein-coupled receptor kinase 6 (Homo sapiens) (UniProt P43250). Briefly: Inhibition of recombinant full-length human GRK6 at 1 uM using casein as substrate measured after 40 mins in presence of [gamma33P]ATP by scintillation counting method relative to control.
Assay [4] has as its target Leukocyte tyrosine kinase receptor (Homo sapiens) (UniProt P29376). Kind of assay: Inhibition of recombinant human LTK (450 to end residues) at 1 uM using GEEPLYWSFPAKKK as substrate measured after 40 mins in presence of [gamma33P]ATP by scintillation counting method relative to control.
Another assay deals with MDA-MB-231. Briefly: Antiproliferative activity against human MDA-MB-231 cells assessed as inhibition of cell viability after 72 hrs by CCK-8 assay. It counts as functional, cell-based. As to conditions: MDA-MB-231, 72 h. In outline: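 Cells kept at 37 °C, 5% CO2 in DMEM or RPMI-1640 with 10% FBS and 1% penicillin/streptomycin, then seeded at 3000 cells/well (adherent) or 10,000 cells/well (suspension). Exposed to a range of concentrations for 72 h. CCK-8 added for 1-4 h before reading A450. […] Three independent experiments.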
In general terms: Tetrazolium assays rely on reduction of a dye to a coloured formazan, in cell work by metabolically active cells.

For assay [5], the target named is Serine/threonine-protein kinase ICK (Homo sapiens) (UniProt Q9UPZ9). Kind of assay: Inhibition of recombinant human ICK (1 to 312 residues) at 1 uM using RRRFRPASPLRGPPK as substrate measured after 40 mins in presence of [gamma33P]ATP by scintillation counting method relative to control.
Assay [6] deals with Serine/threonine-protein kinase N2 (Homo sapiens) (UniProt Q16513). Briefly: Inhibition of human PRK2 (501 to end residues) at 1 uM using AKRRRLSSLRA as substrate measured after 40 mins in presence of [gamma33P]ATP by scintillation counting method relative to control. Put shortly:
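Single-point inhibition at 1 µM was measured in the Eurofins KinaseProfiler panel. Values are the mean of two independent experiments.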

In assay [7] the target is Vascular endothelial growth factor receptor 1 (Homo sapiens) (UniProt P17948). Briefly: Inhibition of recombinant human Flt1 (783 to end residues) at 1 uM using KKKSPGEYVNIEFG as substrate measured after 40 mins in presence of [gamma33P]ATP by scintillation counting method relative to control.
In assay [8] the test system is A549. Briefly: Induction of apoptosis in human A549 cells assessed as late apoptotic cells at 1 uM after 48 hrs by AnnexinV-FITC/PI staining-based flow cytometric analysis (reference value: 7.66%). It counts as functional. (In flow cytometry, cells or beads pass a laser one at a time.)
Assay [9] deals with A549. Briefly: Induction of cell cycle arrest in human A549 cells assessed as accumulation at G2/M phase after 24 hrs by propidium iodide/RNase staining based flow cytometric analysis. It counts as functional. In outline:
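A549 and H1299 plated at 5×10^5 cells/mL in 6-well plates, treated after adherence for 24 h. Washed with PBS, fixed overnight in ice-cold 75% ethanol, stained with propidium iodide plus RNase A for 30 min at 37 °C, analysed by flow cytometry for phase distribution. Means ± SD, three independent experiments.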

Assay [10] deals with MAPK/MAK/MRK overlapping kinase (Homo sapiens) (UniProt Q9UQ07). Briefly: Inhibition of recombinant human MOK (1 to 343 residues) at 1 uM using RSRSRSRSRSRSRSR as substrate measured after 40 mins in presence of [gamma33P]ATP by scintillation counting method relative to control.
Assay [11] deals with Receptor-interacting serine/threonine-protein kinase 1 (Homo sapiens) (UniProt Q13546). Kind of assay: Inhibition of human RIPK1 (8 to 322 residues) at 1 uM using myelin basic protein as substrate measured after 120 mins in presence of [gamma33P]ATP by scintillation counting method relative to control. In outline:
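Percent inhibition of kinase activity at a single compound concentration, measured by the outsourced Eurofins KinaseProfiler panel. Values are the mean of two independent experiments.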

The species entered for another assay is Homo sapiens. Kind of assay: Inhibition of recombinant human Mer H628Q/R794A mutant (557 to 882 residues) at 1 uM using GGMEDIYFEFMGGKKK as substrate measured after 40 mins in presence of [gamma33P]ATP by scintillation counting method relative to control.
Assay [12] has as its target 5'-AMP-activated protein kinase catalytic subunit alpha-2 (Homo sapiens) (UniProt P54646). Briefly: Inhibition of full length recombinant human AMPK alpha2 at 1 uM using AMARAASAAALARRR as substrate measured after 40 mins in presence of [gamma33P]ATP by scintillation counting method relative to control.
Assay [13] concerns A549. Briefly: Induction of apoptosis in human A549 cells assessed as early apoptotic cells at 1 uM after 48 hrs by AnnexinV-FITC/PI staining-based flow cytometric analysis (reference value: 2.91%). It counts as functional.
Assay [14] has as its system Serine/threonine-protein kinase B-raf (Homo sapiens), P15056 [V600E]. Kind of assay: Inhibition of recombinant human BRAF V599E mutant (416 to end residues) at 1 uM using myelin basic protein as substrate measured after 40 mins in presence of [gamma33P]ATP by scintillation counting method relative to control.
The target in assay [15] is PAS domain-containing serine/threonine-protein kinase (Homo sapiens) (UniProt Q96RG2). Kind of assay: Inhibition of recombinant human PASK (995 to end residues) at 1 uM using KKLNRTLSFAEPG as substrate measured after 40 mins in presence of [gamma33P]ATP by scintillation counting method relative to control.
The target in assay [16] is Aurora kinase C (Homo sapiens) (UniProt Q9UQB9). Briefly: Inhibition of recombinant human AURKC (35 to end residues) at 1 uM using AKRRRLSSLRA as substrate measured after 40 mins in presence of [gamma33P]ATP by scintillation counting method relative to control.
Assay [17] has as its system Eukaryotic elongation factor 2 kinase (Homo sapiens), O00418 [H23R]. Briefly: Inhibition of recombinant human EEF2K H23R mutant (2 to end residues) at 1 uM using RKKFGESEKTKTKEFL as substrate measured after 40 mins in presence of [gamma33P]ATP by scintillation counting method relative to control.
The next assay deals with CDK4/Cyclin D3 (Homo sapiens, UniProt P11802). Kind of assay: Inhibition of recombinant full-length human CDK4/cyclinD3 using Rb fragment as substrate measured after 40 mins in presence of [gamma33P]ATP by scintillation counting method. It counts as protein-complex assay.
For assay [18], the system named is Fibroblast growth factor receptor 2 (Homo sapiens), P21802 [N549H]. Kind of assay: Inhibition of recombinant human FGFR2 N549H mutant (456 to 770 residues) at 1 uM using GGEEEEYFELVKKKK as substrate measured after 40 mins in presence of [gamma33P]ATP by scintillation counting method relative to control.

Sequence of Aurora kinase C (Homo sapiens) (Q9UQB9 whole entry): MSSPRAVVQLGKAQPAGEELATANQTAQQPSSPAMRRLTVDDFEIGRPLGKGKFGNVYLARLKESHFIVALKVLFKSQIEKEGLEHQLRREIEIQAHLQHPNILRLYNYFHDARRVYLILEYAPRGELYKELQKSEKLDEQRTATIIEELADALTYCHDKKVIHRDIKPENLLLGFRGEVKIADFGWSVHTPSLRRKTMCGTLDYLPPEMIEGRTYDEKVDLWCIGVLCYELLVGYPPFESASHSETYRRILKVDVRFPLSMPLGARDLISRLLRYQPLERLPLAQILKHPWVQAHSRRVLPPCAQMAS
Sequence of Serine/threonine-protein kinase N2 (Homo sapiens) (Q16513 whole entry, looked up): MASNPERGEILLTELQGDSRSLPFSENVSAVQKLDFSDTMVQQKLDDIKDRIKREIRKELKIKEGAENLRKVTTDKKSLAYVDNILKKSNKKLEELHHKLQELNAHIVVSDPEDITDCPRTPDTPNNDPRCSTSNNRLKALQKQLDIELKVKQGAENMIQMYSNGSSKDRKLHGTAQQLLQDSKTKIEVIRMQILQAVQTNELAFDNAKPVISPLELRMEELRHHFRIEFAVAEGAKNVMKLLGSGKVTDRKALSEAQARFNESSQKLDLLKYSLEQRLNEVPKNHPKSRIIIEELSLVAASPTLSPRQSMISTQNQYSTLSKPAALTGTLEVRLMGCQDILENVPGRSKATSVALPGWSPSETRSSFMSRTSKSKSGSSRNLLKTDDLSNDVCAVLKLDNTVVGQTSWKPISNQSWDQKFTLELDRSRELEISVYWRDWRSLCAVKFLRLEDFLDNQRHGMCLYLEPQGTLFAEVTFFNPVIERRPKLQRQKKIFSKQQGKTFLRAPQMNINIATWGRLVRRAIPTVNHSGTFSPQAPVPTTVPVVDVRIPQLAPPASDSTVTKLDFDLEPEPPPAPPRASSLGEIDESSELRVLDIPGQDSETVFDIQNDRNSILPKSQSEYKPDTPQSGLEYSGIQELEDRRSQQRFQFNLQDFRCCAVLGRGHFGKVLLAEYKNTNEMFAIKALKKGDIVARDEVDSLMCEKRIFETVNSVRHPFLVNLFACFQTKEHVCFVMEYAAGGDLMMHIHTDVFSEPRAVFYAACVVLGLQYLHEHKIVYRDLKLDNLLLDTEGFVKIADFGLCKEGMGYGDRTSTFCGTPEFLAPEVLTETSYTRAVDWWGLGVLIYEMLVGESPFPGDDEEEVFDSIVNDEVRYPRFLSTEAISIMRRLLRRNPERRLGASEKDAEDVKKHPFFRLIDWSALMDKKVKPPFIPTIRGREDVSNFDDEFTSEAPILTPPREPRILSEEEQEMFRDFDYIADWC
Sequence of Leukocyte tyrosine kinase receptor (Homo sapiens) (P29376 whole entry): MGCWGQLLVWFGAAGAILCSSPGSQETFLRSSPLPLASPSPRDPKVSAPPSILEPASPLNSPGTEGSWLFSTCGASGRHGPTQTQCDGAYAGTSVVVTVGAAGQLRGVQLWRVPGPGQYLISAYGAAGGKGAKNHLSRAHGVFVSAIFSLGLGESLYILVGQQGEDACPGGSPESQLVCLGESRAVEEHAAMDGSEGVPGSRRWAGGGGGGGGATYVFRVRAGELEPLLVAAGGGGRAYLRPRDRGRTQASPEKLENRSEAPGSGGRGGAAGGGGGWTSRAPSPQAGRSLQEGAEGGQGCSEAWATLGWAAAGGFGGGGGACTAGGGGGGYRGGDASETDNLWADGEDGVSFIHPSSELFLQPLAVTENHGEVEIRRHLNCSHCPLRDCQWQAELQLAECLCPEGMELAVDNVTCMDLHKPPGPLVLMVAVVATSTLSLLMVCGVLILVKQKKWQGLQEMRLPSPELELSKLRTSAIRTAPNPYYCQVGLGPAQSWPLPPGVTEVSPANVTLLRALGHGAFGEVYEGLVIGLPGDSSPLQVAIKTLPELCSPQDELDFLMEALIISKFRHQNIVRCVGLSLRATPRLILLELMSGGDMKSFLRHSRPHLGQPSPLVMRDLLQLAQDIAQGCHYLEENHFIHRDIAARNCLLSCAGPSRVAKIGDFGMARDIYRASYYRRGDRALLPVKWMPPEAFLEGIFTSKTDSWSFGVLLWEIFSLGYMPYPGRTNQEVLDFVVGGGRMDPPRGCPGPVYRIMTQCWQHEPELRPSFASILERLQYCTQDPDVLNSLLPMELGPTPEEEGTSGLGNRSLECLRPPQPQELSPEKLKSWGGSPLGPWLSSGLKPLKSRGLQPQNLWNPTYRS
Sequence of G protein-coupled receptor kinase 6 (Homo sapiens) (P43250 whole entry, looked up): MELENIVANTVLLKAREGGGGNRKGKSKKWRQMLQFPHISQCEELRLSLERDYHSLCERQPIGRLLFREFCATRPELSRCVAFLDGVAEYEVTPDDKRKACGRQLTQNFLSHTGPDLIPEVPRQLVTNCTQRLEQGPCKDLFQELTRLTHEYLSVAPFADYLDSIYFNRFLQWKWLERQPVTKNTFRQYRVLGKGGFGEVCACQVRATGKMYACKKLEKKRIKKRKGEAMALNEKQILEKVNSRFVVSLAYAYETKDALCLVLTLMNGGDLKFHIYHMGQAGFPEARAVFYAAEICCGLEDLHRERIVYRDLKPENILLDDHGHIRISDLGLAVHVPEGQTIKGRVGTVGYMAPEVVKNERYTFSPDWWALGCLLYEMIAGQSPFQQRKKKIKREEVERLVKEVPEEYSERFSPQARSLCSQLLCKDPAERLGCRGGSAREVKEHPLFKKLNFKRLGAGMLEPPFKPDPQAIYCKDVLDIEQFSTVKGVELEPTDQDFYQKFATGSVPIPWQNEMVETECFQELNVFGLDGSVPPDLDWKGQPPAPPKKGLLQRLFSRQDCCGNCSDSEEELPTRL
Sequence of Serine/threonine-protein kinase B-raf (Homo sapiens), P15056 [V600E] (P15056 whole entry V600E, the tested form may be a part): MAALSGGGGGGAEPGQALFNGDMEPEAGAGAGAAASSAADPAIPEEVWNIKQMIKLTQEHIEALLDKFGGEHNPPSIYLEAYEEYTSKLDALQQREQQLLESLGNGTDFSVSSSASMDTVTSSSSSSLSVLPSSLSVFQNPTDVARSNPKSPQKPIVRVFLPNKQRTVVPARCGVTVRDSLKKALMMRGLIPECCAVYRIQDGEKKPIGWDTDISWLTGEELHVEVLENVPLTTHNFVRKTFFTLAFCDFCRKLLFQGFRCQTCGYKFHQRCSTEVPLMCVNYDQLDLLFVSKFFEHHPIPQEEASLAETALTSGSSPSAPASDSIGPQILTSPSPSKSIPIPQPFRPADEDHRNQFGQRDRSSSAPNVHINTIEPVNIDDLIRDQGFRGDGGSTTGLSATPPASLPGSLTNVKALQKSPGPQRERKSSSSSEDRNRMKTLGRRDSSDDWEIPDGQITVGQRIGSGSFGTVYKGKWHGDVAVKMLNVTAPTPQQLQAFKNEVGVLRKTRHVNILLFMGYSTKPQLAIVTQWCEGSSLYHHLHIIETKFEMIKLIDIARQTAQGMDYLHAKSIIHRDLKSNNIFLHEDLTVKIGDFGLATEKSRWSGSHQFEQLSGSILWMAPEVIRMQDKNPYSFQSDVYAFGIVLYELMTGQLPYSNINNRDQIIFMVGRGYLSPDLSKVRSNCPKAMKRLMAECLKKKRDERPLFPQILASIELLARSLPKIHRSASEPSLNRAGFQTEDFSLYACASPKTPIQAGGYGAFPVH
Sequence of Receptor-interacting serine/threonine-protein kinase 1 (Homo sapiens) (Q13546 whole entry, the tested form may be a part): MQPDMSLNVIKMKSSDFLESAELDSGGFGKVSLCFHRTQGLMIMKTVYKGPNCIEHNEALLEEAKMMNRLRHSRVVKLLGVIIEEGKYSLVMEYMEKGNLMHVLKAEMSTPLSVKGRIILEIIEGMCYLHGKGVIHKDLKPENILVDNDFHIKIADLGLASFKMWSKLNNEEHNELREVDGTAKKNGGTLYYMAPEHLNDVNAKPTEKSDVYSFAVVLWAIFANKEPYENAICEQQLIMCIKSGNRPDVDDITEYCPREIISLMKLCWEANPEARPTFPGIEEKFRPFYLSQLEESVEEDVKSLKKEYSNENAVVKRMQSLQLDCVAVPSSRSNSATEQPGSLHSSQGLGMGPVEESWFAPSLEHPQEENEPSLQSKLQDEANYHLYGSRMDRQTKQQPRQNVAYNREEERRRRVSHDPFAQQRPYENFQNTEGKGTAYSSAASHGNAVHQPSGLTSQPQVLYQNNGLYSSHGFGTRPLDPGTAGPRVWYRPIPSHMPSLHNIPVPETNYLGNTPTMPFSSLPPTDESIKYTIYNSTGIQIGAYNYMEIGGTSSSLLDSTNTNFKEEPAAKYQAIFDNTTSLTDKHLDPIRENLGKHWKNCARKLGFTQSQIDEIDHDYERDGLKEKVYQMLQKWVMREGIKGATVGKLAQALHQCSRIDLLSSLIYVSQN
Sequence of 5'-AMP-activated protein kinase catalytic subunit alpha-2 (Homo sapiens) (P54646 whole entry, looked up): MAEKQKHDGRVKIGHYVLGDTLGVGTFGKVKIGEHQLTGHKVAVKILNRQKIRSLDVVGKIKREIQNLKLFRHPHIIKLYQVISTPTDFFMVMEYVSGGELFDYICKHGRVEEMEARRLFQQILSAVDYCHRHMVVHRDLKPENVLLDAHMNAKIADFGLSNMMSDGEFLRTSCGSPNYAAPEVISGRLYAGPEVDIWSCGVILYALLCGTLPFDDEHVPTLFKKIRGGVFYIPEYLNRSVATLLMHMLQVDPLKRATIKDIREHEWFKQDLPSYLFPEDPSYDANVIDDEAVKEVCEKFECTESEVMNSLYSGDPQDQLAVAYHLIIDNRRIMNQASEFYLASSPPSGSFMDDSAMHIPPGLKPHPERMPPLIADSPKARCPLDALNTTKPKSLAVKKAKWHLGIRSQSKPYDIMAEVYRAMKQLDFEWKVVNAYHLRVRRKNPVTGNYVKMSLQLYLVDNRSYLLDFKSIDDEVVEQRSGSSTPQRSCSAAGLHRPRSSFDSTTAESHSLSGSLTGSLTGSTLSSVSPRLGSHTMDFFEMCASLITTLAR

On to `CN(C)C(=O)c1cc2cnc(Nc3ccc(NC(=O)CCCCCCCN=C=S)cc3)nc2n1C1CCCC1`, for which the inhibition in assay [1] is 0%; in assay [2] it was -8%; in assay [3], 5%; in assay [4], 33%; in [5], 38%; in [6] it was 11%. Besides, the inhibition is 71% in [7]; 21% in assay [10]; 37% in assay [11]; 77% in the assay listed under Homo sapiens; 20% in assay [12]; 31% in assay [14]. Moreover, the inhibition in assay [15] was 6%; in assay [16] it was 72%; in assay [17], -10%; in [18], 76%. For the same compound, the concentration for half-maximal inhibition (IC50) with MDA-MB-231 was 3040 nM; on CDK4/Cyclin D3, 148 nM. The Activity with A549 [8] is 16.4%; in the assay on A549 [9], “Dose-dependent effect”; in the assay with A549 [13] it was 1.06%.

A word on the inhibition: it is the change of the read-out against control, counted positive when it falls. The IC50 is the midpoint of a concentration-inhibition curve.

These data come from ChEMBL document CHEMBL4376814, “Novel cyclin-dependent kinase 9 (CDK9) inhibitor with suppression of cancer stemness activity against non-small-cell lung cancer” (Eur J Med Chem, 2019).
